Assay [1] deals with Vero. The experiment in a line: Cytotoxicity against African green monkey Vero cells assessed as cell viability after 48 hrs by neutral red-based assay. To be noted: Chlorocebus sabaeus. Put shortly: (§1)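 Mammalian cell lines from ATCC: human hepatic carcinoma HepG2, pig kidney epithelial LLC-PK1, and African green monkey kidney Vero. Highest test concentration was 50 μg/mL, and doxorubicin was the positive control at up to 10 μg/mL. IC50 was taken as the concentration giving 50% growth inhibition of the mammalian cells.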

The subject of assay [2] is Enterococcus faecalis. Description: Antibacterial activity against low level vancomycin-resistant Enterococcus faecalis ATCC 51299 by plate reader analysis. It counts as functional, organism-based. Put shortly: (§2)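 Strains from ATCC; modified CLSI broth microdilution. Samples in DMSO were serially diluted in 20% DMSO–saline and plated in duplicate. Inocula were set by adjusting OD630 to give the final target CFU/mL. Methicillin and vancomycin were positive controls, with highest test concentrations of 50 and 20 μg/mL. IC50 is the 50% growth inhibition relative to controls, from curve fitting.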

For assay [3], the system named is Staphylococcus aureus. Description: Antibacterial activity against methicillin-resistant Staphylococcus aureus ATCC 1717 by plate reader analysis. It counts as functional, organism-based. The method, boiled down: as §2
The test system of assay [4] is Staphylococcus aureus. The experiment in a line: Antibacterial activity against methicillin-resistant Staphylococcus aureus ATCC 33591 by plate reader analysis. It counts as functional, organism-based. Put shortly:
as §2

Assay [5] has as its system Enterococcus faecalis. Description: Antibacterial activity against vancomycin-sensitive Enterococcus faecalis ATCC 29212 by plate reader analysis. It counts as functional, organism-based. Put shortly: as §2
The test system of assay [6] is LLC-PK1. The experiment in a line: Cytotoxicity against pig LLC-PK1 cells assessed as cell viability after 48 hrs by neutral red-based assay. The settings on record: Sus scrofa, LLC-PK1, 48 h. Put shortly: as §1
Assay [7] concerns Enterococcus faecium. The experiment in a line: Antibacterial activity against vancomycin-resistant Enterococcus faecium ATCC 700221 by plate reader analysis. The format is functional, organism-based. Put shortly:
as §2

For assay [8], the system named is Staphylococcus aureus. Description: Antibacterial activity against methicillin-resistant Staphylococcus aureus ATCC 1696 by plate reader analysis. The format is functional, organism-based. Put shortly:
as §2

For assay [9], the system named is HepG2. Description: Cytotoxicity against human HepG2 cells assessed as cell viability after 48 hrs by neutral red-based assay. To be noted: HepG2, 48 h. Put shortly:
as §1

For assay [10], the system named is Staphylococcus aureus. Description: Antibacterial activity against methicillin-sensitive Staphylococcus aureus ATCC 29213 by plate reader analysis. The format is functional, organism-based. Put shortly: as §2
Assay [11] deals with Staphylococcus aureus. The experiment in a line: Antibacterial activity against methicillin-resistant Staphylococcus aureus ATCC 1708 by plate reader analysis. The format is functional, organism-based. The method, boiled down:
as §2

Broadly, the IC50 is the concentration that gives 50% inhibition.

Values after ≈ are worked out from the molar mass of the structure shown.

On to `CC(C)=CCC1=C2OC(C)(C)CC3OC23C(=O)C(C(=O)C(C)C)=C1O` (centres undefined), for which the half-inhibitory concentration (IC50) in [1] came out at 21 µg/mL (≈ 60.6 µM); in [2], 2.8 µg/mL (≈ 8.08 µM); in assay [3], 1.6 µg/mL (≈ 4.62 µM); in assay [4], 1.4 µg/mL (≈ 4.04 µM); in assay [5], 5.3 µg/mL (≈ 15.3 µM); in assay [6], 30 µg/mL (≈ 86.6 µM). The half-maximal inhibitory concentration (IC50) in [7] worked out at 1.6 µg/mL (≈ 4.62 µM); in assay [8] it was 8.8 µg/mL (≈ 25.4 µM); in assay [9], 31 µg/mL (≈ 89.5 µM); in assay [10], 2.4 µg/mL (≈ 6.93 µM); in assay [11], 8.6 µg/mL (≈ 24.8 µM).

In the case of `COc1cccc(OC)c1C(=O)N[C@@H]1C(=O)N2[C@@H]1SC(C)(C)[C@@H]2C(=O)O` [METHICILLIN], the IC50 was 26.9 µg/mL (≈ 70.7 µM) in [3]; > 50 µg/mL in [4]; 3 µg/mL (≈ 7.89 µM) in [8]; 0.5 µg/mL (≈ 1.31 µM) in [10]; 3.2 µg/mL (≈ 8.41 µM) in assay [11].

Take `COc1cccc2c1C(=O)c1c(O)c3c(c(O)c1C2=O)C[C@@](O)(C(=O)CO)C[C@@H]3O[C@H]1C[C@H](N)[C@H](O)[C@H](C)O1` [DOXORUBICIN]: in assay [6], the IC50 came out at 0.5 µg/mL (≈ 0.92 µM).

Regarding `CC1=C2OC(C)(C)CC3OC23C(=O)C(C(=O)C(C)C)=C1O` (centres undefined), the IC50 in assay [4] was 11.1 µg/mL (≈ 38 µM); in assay [10], 10 µg/mL (≈ 34.2 µM).

Turning to `CN[C@@H](CC(C)C)C(=O)N[C@H]1C(=O)N[C@@H](CC(N)=O)C(=O)N[C@H]2C(=O)N[C@H]3C(=O)N[C@H](C(=O)N[C@@H](C(=O)O)c4cc(O)cc(O)c4-c4cc3ccc4O)[C@H](O)c3ccc(c(Cl)c3)Oc3cc2cc(c3O[C@H]2O[C@@H](CO)[C@H](O)[C@@H](O)[C@@H]2O[C@@H]2C[C@@](C)(N)[C@@H](O)[C@@H](C)O2)Oc2ccc(cc2Cl)[C@H]1O`, the results for the IC50 in assay [2], in [5] and in [7] were 3.3 µg/mL (≈ 2.28 µM), 1.4 µg/mL (≈ 0.966 µM) and > 20 µg/mL, respectively.

For the compound `CCC(C)C(=O)C1=C(O)C(C)=C2OC(C)(C)CC3OC23C1=O` (centres undefined), the half-maximal inhibitory concentration (IC50) in assay [4] stood at 6.2 µg/mL (≈ 20.2 µM); in [10] it was 5.6 µg/mL (≈ 18.3 µM).

Values taken from ChEMBL document CHEMBL3739408, “Antibacterial Prenylated Acylphloroglucinols from Psorothamnus fremontii” (J Nat Prod, 2015).
